# In the library only some 2.8% were active in any assay of this set; here they are far more common.
# NPY-Y1 antag – blocks the human neuropeptide Y Y1 receptor; P25929; HEK293-CNG Y1 cells, membrane potential fluorescence; NPY at EC95, then isoproterenol; inhibition, % at 3.6 µM; 200,000 tested, 1% active; AID 1040;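 active = inhibition above the campaign mean inhibition of all tested compounds plus 3 SD, cut at about 20% in these data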;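 note: 0% = DMSO wells given NPY plus isoproterenol and 100% = isoproterenol alone without NPY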
#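 Material: Y1- and CNG-channel-expressing HEK293 cells / Probe or stimulus: NPY 25 nM then isoproterenol 1 µM plus Ro 20-1724 25 µM / Doses: 3.6 µM single dose, DMSO 0.4% / Schedule: compound incubation 1 h at room temperature, readout 45 min post-stimulation / Signal: membrane potential fluorescence / Benchmarks: isoproterenol-only wells as full block versus NPY-plus-isoproterenol wells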
# NPY-Y2 antag – blocks the human neuropeptide Y Y2 receptor. P49146. NPY-Y2 expressing cells, antagonist mode. inhibition, % at 2.7 µM. 140,000 tested, 0.99% active. AID 793; in the data active = inhibition above about 17%;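 note: 0% = vehicle with agonist challenge and 100% = reference antagonist with challenge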
# Target sequence (P49146 whole entry, looked up): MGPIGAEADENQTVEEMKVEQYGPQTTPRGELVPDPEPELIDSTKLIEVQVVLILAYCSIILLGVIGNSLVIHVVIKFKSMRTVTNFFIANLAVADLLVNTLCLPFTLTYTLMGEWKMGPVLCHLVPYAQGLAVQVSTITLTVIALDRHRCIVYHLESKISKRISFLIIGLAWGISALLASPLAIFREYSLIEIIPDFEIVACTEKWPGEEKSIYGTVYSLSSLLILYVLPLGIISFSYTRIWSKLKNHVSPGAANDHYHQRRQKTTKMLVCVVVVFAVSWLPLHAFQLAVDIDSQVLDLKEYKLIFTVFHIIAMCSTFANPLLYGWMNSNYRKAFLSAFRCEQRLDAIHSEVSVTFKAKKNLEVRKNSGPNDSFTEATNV
# PGE2 EP2 inh – EP2 receptor (human) inhibition | 260,000 tested, 0.52% active | P43116 | inhibition, % at 25 µM | C6 glioma cells expressing human EP2, cAMP TR-FRET; cells stimulated with saturating PGE2 | AID 1422;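 active = percent inhibition above 40 after rounding to a whole number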;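 note: rat C6 glioma host cells with rolipram phosphodiesterase inhibitor present; the protocol text gives 20 µM as final concentration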
# Target sequence (P43116 whole entry, looked up): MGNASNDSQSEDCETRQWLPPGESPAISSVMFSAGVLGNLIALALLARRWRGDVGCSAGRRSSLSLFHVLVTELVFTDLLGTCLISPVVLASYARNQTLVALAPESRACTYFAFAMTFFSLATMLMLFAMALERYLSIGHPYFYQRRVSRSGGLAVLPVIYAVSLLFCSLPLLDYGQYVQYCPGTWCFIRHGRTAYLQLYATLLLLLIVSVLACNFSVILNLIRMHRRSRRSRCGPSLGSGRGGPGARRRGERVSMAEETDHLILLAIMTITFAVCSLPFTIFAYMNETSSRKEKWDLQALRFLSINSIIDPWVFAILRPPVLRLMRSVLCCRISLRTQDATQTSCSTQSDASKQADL
# NPY1 pot ag – potentiates or activates human NPY-Y1 receptor | NPY-Y1 expressing cells, potentiator/agonist activation | P25929 | AID 1304 | activation, % at 3.6 µM | 220,000 tested, 0.37% active; in the data active = activation above about 33%, passing the limit was not always enough;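 note: cells stimulated with NPY at EC10 then isoproterenol at EC100; 0% = low agonist plus stimulus and 100% = saturating agonist plus stimulus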
# NPY-Y2 PAM-ag – potentiates or activates human NPY-Y2 receptor. P49146. cells expressing NPY-Y2, potentiator/agonist read-out. activation, % at 3.6 µM. 220,000 tested, 0.45% active. AID 1359; in the data active = activation above about 27%;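 note: cells stimulated with NPY near EC25 plus isoproterenol at EC100; 0% = vehicle plus submaximal agonist and 100% = vehicle plus saturating agonist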
# EP2 modulator – modulates human prostaglandin E2 receptor EP2 signaling | P43116 | EP2-expressing cells, cAMP HTRF FRET, PGE2 co-stimulation | induction, % at 25 µM | 260,000 tested, 0.83% active | AID 940;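 active = compounds whose cAMP rise, as percent of the full-agonist control response, exceeds 60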;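 note: rat C6 glioma line stably carrying human EP2 under a CMV promoter; the protocol text gives 20 µM as final concentration; 100% = response of wells given 1 µM PGE2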
# NPY-Y1 pot conf – confirmation of human NPY-Y1 receptor potentiators or agonists. shares compounds with NPY1 pot ag. cell-based NPY-Y1 potentiator/agonist assay. activation, % at 3.6 µM. 280 tested, 20% active. AID 1546; in the data active = activation above about 45%;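 note: cells challenged with NPY at its EC10 plus isoproterenol stimulus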
# NPY-Y2 counter – NPY-Y2 potentiation or agonism as NPY-Y1 counter-screen; activation, % at 3.6 µM; HEK293-CNG cells, membrane-potential fluorescence (FLIPR), 1536-well; AID 1649; 280 tested, 20% active; shares compounds with NPY1 pot ag; in the data active = activation above about 33%
# NPY-Y1 ag – counter-screen for NPY-Y1 potentiators: agonists of human NPY-Y1. HEK293 Y1-CNGC, membrane potential fluorescence, agonist mode. 280 tested, 50% active. AID 1697. activation, % at 3.6 µM. shares compounds with NPY1 pot ag;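 active = percent activation above the mean of DMSO-only control wells plus 3 SD of those wells, cut at about 18% in these data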;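 note: cells challenged with isoproterenol plus Ro 20-1724 with no NPY in test wells; Y1 agonism lowers isoproterenol-driven cAMP and reduces probe fluorescence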
# NPY-Y2 ag – human NPY-Y2 agonism as NPY-Y1 counter-screen. 280 tested, 67% active. activation, % at 3.6 µM. shares compounds with NPY1 pot ag. HEK293 Y2-CNGC, membrane potential fluorescence, agonist mode;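 active = activation above the solvent-only control wells' mean plus 3 SD, cut at about 11% in these data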;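 note: 0% = DMSO with isoproterenol and 100% = 40 nM NPY maximal response; agonism lowers cAMP so well fluorescence drops in active wells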
# CNGC inh 2 – CNG channel inhibition, counter-screen for NPY-Y1 potentiators | HEK293-CNG parental, isoproterenol cAMP, membrane potential fluorescence | inhibition, % at 3.6 µM | AID 1704 | 280 tested, 42% active | shares compounds with NPY1 pot ag;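 active = inhibition above the mean of stimulated solvent-only control wells plus 3 SD, cut at about 22% in these data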;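 note: 0% = isoproterenol-stimulated DMSO wells and 100% = unstimulated DMSO wells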
# Starred values were filed as active, the others as inactive; . = no result given.
SMILES,NPY-Y1 antag,NPY-Y2 antag,PGE2 EP2 inh,NPY1 pot ag,NPY-Y2 PAM-ag,EP2 modulator,NPY-Y1 pot conf,NPY-Y2 counter,NPY-Y1 ag,NPY-Y2 ag,CNGC inh 2
CC(=O)/C=C/c1ccc(C)o1,-2,.,8,16,6,16,.,.,.,.,.
CCc1nnc(NC(=O)CSc2nc3cc(OC)ccc3cc2CC)s1,.,.,15,.,.,42,.,.,.,.,.
CCN(CC)C(=O)c1sc(NC(=O)c2ccc3c(c2)OCO3)c(C(=O)OC)c1C,.,.,12,.,.,3,.,.,.,.,.
Cc1cc(C)c(NC(=O)c2ccc(CN3CCc4ccccc4C3)cc2)c(C)c1,1,8,22,57*,7,-40,-15,-9,6,-2,-14
[O-]/C(=C(\C(=S)Nc1ccc(SC(F)F)cc1)[n+]1ccccc1)c1cc(Cl)ccc1Cl,-12,.,6,47*,26,8,62*,35*,38*,25*,49*
CC(Oc1cc(C(F)(F)F)cc(C(F)(F)F)c1)C(=O)NC(N)=O (centres undefined),-13,3,20,49*,24,-6,46*,29,34*,32*,36*
O=c1c2ccccc2[nH]c2ccccc12,2,2,9,-20,1,-27,.,.,.,.,.
Cc1ccc(N2CCCC2=O)cc1S(=O)(=O)NCCCN(C)c1ccccc1,.,.,4,.,.,-110,.,.,.,.,.
COCn1c(-c2ccc(OC)cc2)nc2ccccc21,2,1,17,-8,4,8,.,.,.,.,.
COc1ccc(NC(=O)C(=O)N2CCCCC2)cc1OC,.,.,9,.,.,-9,.,.,.,.,.
O=C(COc1ccc(S(=O)(=O)NC2CCCCC2)cc1Cl)N1CCN(c2ccccc2)CC1,-5,-4,12,41*,15,6,8,8,-1,9,13
CCN(CC)c1ccc(/C=C(/C#N)c2nc3ccc(C)cc3[nH]2)c(OC(C)C)c1,-3,-5,6,44*,32,-13,52*,38*,28*,45*,30*
Cc1ccc(C)c(NC(=O)c2cc(-c3cccnc3)nc3ccccc23)c1,7,.,8,2,3,29,.,.,.,.,.
CCN(CC)C(=O)c1ccccc1NS(C)(=O)=O,1,.,4,37*,4,0,-6,-4,-4,5,-5
CCCCCCCCCCCCCCCCn1cc[n+](CC(C)=O)c1,-4,.,7,58*,23,-41,58*,25,38*,19*,28*
CCN1C(=O)/C(=C/C=C2\N(CC)c3cc(S(=O)(=O)N(C)C)ccc3N2c2ccccc2)SC1=S,.,.,10,50*,18,2,57*,52*,51*,63*,39*
O=C(CCC1CC(=O)Nc2ccccc21)NCc1ccc(F)cc1 (centres undefined),4,-2,3,68*,-26,-7,0,-2,-1,-5,1
O=c1[nH]ncc(N2CCN(Cc3ccc4c(c3)OCO4)CC2)c1Cl,.,.,4,.,.,-39,.,.,.,.,.
COCCOC(=O)c1c(C)oc2ccc(NS(=O)(=O)c3ccccc3)cc12,0,5,5,-3,-13,-39,.,.,.,.,.
O=C(c1nc2ccc(Cl)cn2c1CNCC[C@@H]1C[C@@H]2C=C[C@H]1C2)N1CCCCCCC1,18,.,6,3,-2,37,.,.,.,.,.
CC(C)(C)Nc1nc(Cl)nc(N(C#N)CN2C(=O)c3ccccc3S2(=O)=O)n1,-2,.,11,65*,9,-34,46*,28,39*,29*,22*
N#CC(C#N)=NNc1ccc([N+](=O)[O-])cc1,.,.,9,51*,33,-38,40,32,37*,36*,32*
CCc1ccccc1NC(=S)N(Cc1ccco1)Cc1cc2ccc(C)cc2[nH]c1=O,.,.,10,.,.,37,.,.,.,.,.
CCN(CC)CCCNCC(=O)N1CCCC1,.,.,7,.,.,-8,.,.,.,.,.
CCCn1c(=O)[nH]c(=O)c2c1nc(-c1ccc(OC(F)F)c(OC)c1)n2CCOC,3,4,10,3,3,9,.,.,.,.,.
SMILES,NPY-Y1 antag,NPY-Y2 antag,PGE2 EP2 inh,NPY1 pot ag,NPY-Y2 PAM-ag,EP2 modulator,NPY-Y1 pot conf,NPY-Y2 counter,NPY-Y1 ag,NPY-Y2 ag,CNGC inh 2
COc1ccc(-c2cc(C(F)(F)F)c(C#N)c(SC(C)C(C)=O)n2)cc1OC (centres undefined),.,.,12,.,.,30,.,.,.,.,.
O=C(Nc1ccc(C(O)(C(F)(F)F)C(F)(F)F)cc1)c1ccc(Cl)c([N+](=O)[O-])c1,-14,-6,31,46*,26,-65,50*,50*,41*,40*,51*
CCOC(=O)/C=C/C(=O)Nc1ccc(Oc2ccccc2)cc1,-10,.,2,39*,6,-40,18,12,16,19*,25*
CC(C)N=C1NN=C(c2ccc(Cl)c(Cl)c2)CS1,1,.,5,49*,9,-45,-1,-3,-4,2,4
CN1CCN(c2ccc([N+](=O)[O-])cc2C(=O)c2ccc(Br)cc2)CC1,11,9,7,22,5,6,.,.,.,.,.
C(=Nc1ccc(Nc2ccccc2)cc1)c1ccc2ccccc2c1,-8,4,0,46*,22,-13,-14,-9,3,0,-1
O=c1[nH]c(Cc2cccs2)nc2scc(-c3ccc(Cl)cc3)c12,.,.,15,66*,26,-7,30,23,36*,33*,44*
COc1ccc(N(C)S(=O)(=O)c2cccc(C(=O)Nc3nnc(C4CC4)s3)c2)cc1,-3,.,8,38*,6,-48,44,30,41*,20*,40*
CC1CCN(c2ncnc3ccccc23)CC1,-6,3,9,40*,-6,9,-18,-5,-23,-10,-3

# Source: PubChem BioAssay (several laboratories)
